Measurements as given in ChEMBL document CHEMBL4000211, “Discovery of novel polycyclic spiro-fused carbocyclicoxindole-based anticancer agents” (Eur J Med Chem, 2017).
pIC50: −log10 of the molar value. Calls of active or inactive are those of the source. No cut-off for these calls is given here.

Legend:
HCT-116 [1] = test: Cell cycle arrest in human HCT116 cells assessed as accumulation at S phase at 10 uM after 48 hrs by propidium iodide staining-based flow cytometric method (reference value: 34.83%); type: functional
HCT-116 [2] = test: Cell cycle arrest in human HCT116 cells assessed as accumulation at G1 phase at 10 uM after 48 hrs by propidium iodide staining-based flow cytometric method (reference value: 40.75%); type: functional
HCT-116 [3] = test: Induction of apoptosis in human HCT116 cells assessed as increase in cleaved caspase-3 level after 24 hrs by Western blot method; type: functional, cell-based
Outline: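 Treated HCT116 were lysed on ice in RIPA buffer with 1% protease inhibitor cocktail and spun 13000 g, 20 min, 4 °C. Protein was quantified by BCA. Equal protein was run on SDS-PAGE, blotted to PVDF, probed with primary and HRP secondary antibodies, and detected by enhanced chemiluminescence.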

HCT-116 [4] = test: Induction of apoptosis in human HCT116 cells assessed as necrotic cells at 10 uM after 48 hrs by annexin V-FITC/propidium iodide staining-based flow cytometric method (reference value: 2.29%); type: functional
HCT-116 [5] = test: Cell cycle arrest in human HCT116 cells assessed as accumulation at sub G1 phase at 12.5 uM after 48 hrs by propidium iodide staining-based flow cytometric method (reference value: 0.86%); type: functional
NCI-H1299 = test: Antiproliferative activity against human NCI-H1299 cells after 48 hrs by MTT assay; type: functional, cell-based; conditions: NCI-H1299, 48 h
Outline: (§1)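 Cells seeded at 3×10³/well and grown 24 h, then exposed 48 h to six final concentrations, twofold steps down from 30. MTT (5 mg/mL) was added for 2–4 h at 37 °C. Supernatant was removed, formazan dissolved in DMSO, and OD read at 570 nm. Results are given as IC50, or as percent inhibition where IC50 exceeds the top concentration. At least three runs.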

HCT-116 [6] = test: Induction of apoptosis in human HCT116 cells assessed as late apoptotic cells at 10 uM after 48 hrs by annexin V-FITC/propidium iodide staining-based flow cytometric method (reference value: 1.06%); type: functional
HCT-116 [7] = test: Cell cycle arrest in human HCT116 cells assessed as accumulation at G1 phase at 10 uM after 24 hrs by propidium iodide staining-based flow cytometric method (reference value: 43.79%); type: functional
[8] = target: E3 ubiquitin-protein ligase Mdm2 (Homo sapiens) (UniProt Q00987); test: Inhibition of MDM2-mediated p53 degradation in human HCT116 cells assessed as increase in p53 levels at 7.5 to 12.5 uM after 24 hrs by Western blot method; type: cell-based
Outline: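 Treated HCT116 cells lysed on ice in RIPA buffer with 1% protease inhibitor cocktail. Lysates cleared at 13000 g for 20 min at 4 °C and protein measured by BCA. Equal protein amounts run on SDS-PAGE, transferred to PVDF and probed with primary then HRP secondary antibodies. Bands detected by enhanced chemiluminescence; 24 h treatment.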

HCT-116 [9] = test: Induction of apoptosis in human HCT116 cells assessed as late apoptotic cells at 10 uM after 24 hrs by annexin V-FITC/propidium iodide staining-based flow cytometric method (reference value: 2.77%); type: functional
HCT-116 [10] = test: Induction of apoptosis in human HCT116 cells assessed as early apoptotic cells at 12.5 uM after 48 hrs by annexin V-FITC/propidium iodide staining-based flow cytometric method (reference value: 1.6%); type: functional
HCT-116 [11] = test: Induction of apoptosis in human HCT116 cells assessed as viable cells at 10 uM after 24 hrs by annexin V-FITC/propidium iodide staining-based flow cytometric method (reference value: 93.48%); type: functional; conditions: HCT-116, 24 h, read-out: Activity
Outline: (§2)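 HCT116 cells seeded at 1×10⁶ cells/mL in 6-well plates for 24 h, then exposed to 0, 7.5, 10 or 12.5 μM for a further 24 h or 48 h. Cells washed twice in PBS, then stained with Annexin V-FITC plus PI (100 μg/mL stock) in binding buffer (10 mM HEPES, pH 7.4, 2.5 mM CaCl₂) for 30 min at room temperature in the dark. Early and late apoptotic fractions gated by flow cytometry.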

HCT-116 [12] = test: Induction of apoptosis in human HCT116 cells assessed as necrotic cells at 10 uM after 24 hrs by annexin V-FITC/propidium iodide staining-based flow cytometric method (reference value: 1.85%); type: functional
HCT-116 [13] = test: Induction of apoptosis in human HCT116 cells assessed as early apoptotic cells at 10 uM after 24 hrs by annexin V-FITC/propidium iodide staining-based flow cytometric method (reference value: 1.9%); type: functional
HCT-116 [14] = test: Cell cycle arrest in human HCT116 cells assessed as accumulation at G2 phase at 10 uM after 48 hrs by propidium iodide staining-based flow cytometric method (reference value: 31.27%); type: functional
HCT-116 [15] = test: Induction of apoptosis in human HCT116 cells assessed as late apoptotic cells at 12.5 uM after 48 hrs by annexin V-FITC/propidium iodide staining-based flow cytometric method (reference value: 1.06%); type: functional
HCT-116 [16] = test: Cell cycle arrest in human HCT116 cells assessed as accumulation at S phase at 7.5 uM after 24 hrs by propidium iodide staining-based flow cytometric method (reference value: 36.43%); type: functional
BGC-823 = test: Antiproliferative activity against human BGC823 cells after 48 hrs by MTT assay; type: functional, cell-based; conditions: BGC-823, 48 h; outline: as §1
HCT-116 [17] = test: Cell cycle arrest in human HCT116 cells assessed as accumulation at G2 phase at 7.5 uM after 24 hrs by propidium iodide staining-based flow cytometric method (reference value: 26.10%); type: functional
HCT-116 [18] = test: Cell cycle arrest in human HCT116 cells assessed as accumulation at S phase at 7.5 uM after 48 hrs by propidium iodide staining-based flow cytometric method (reference value: 34.83%); type: functional
HCT-116 [19] = test: Induction of apoptosis in human HCT116 cells assessed as viable cells at 7.5 uM after 24 hrs by annexin V-FITC/propidium iodide staining-based flow cytometric method (reference value: 93.48%); type: functional; conditions: HCT-116, 24 h, read-out: Activity; outline: as §2
HCT-116 [20] = test: Induction of apoptosis in human HCT116 cells assessed as cell shrinkage at 7.5 to 12.5 uM after 24 hrs by inverted microscopic method; type: functional, cell-based
Outline: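 HCT116 at 1×10⁵/well grown 24 h, then treated 24 h (0, 7.5, 10, 12.5). Cells rinsed in PBS and fixed in 75% ethanol. Morphology was examined by inverted microscopy, then cells were stained with Hoechst 33342 for fluorescence microscopy of nuclei.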

HCT-116 [21] = test: Induction of apoptosis in human HCT116 cells assessed as necrotic cells at 12.5 uM after 24 hrs by annexin V-FITC/propidium iodide staining-based flow cytometric method (reference value: 1.85%); type: functional; outline: as §2
MCF7 = test: Antiproliferative activity against human MCF7 cells after 48 hrs by MTT assay; type: functional, cell-based; conditions: MCF7, 48 h; outline: as §1
HCT-116 [22] = test: Induction of apoptosis in human HCT116 cells assessed as viable cells at 12.5 uM after 48 hrs by annexin V-FITC/propidium iodide staining-based flow cytometric method (reference value: 95.05%); type: functional; conditions: HCT-116, 48 h, read-out: Activity; outline: as §2
HCT-116 [23] = test: Induction of apoptosis in human HCT116 cells assessed as viable cells at 10 uM after 48 hrs by annexin V-FITC/propidium iodide staining-based flow cytometric method (reference value: 95.05%); type: functional; conditions: HCT-116, 48 h, read-out: Activity; outline: as §2

E3 ubiquitin-protein ligase Mdm2 (Homo sapiens), sequence (Q00987 whole entry, looked up): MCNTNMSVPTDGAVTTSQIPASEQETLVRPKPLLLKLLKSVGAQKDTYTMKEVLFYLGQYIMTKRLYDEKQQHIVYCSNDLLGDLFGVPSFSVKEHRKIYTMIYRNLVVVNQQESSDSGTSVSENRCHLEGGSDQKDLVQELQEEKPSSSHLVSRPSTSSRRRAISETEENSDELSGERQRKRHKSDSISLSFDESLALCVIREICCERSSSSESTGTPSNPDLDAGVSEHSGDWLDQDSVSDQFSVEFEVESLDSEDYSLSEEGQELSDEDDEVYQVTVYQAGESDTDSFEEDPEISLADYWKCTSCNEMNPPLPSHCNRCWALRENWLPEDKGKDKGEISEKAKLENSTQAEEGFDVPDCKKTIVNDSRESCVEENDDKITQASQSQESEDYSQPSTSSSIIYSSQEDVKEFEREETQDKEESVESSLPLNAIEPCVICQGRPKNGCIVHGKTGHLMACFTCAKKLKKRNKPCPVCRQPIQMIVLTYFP

Compound: C[C@@H]1Oc2ccc3ccccc3c2[C@@H]2[C@@H]1C=C(C=O)[C@@H](C)[C@]21C(=O)Nc2ccccc21
- Activity (HCT-116 [1]): 18.5%
- Activity (HCT-116 [2]): 82.32%
- Activity (HCT-116 [3]): Dose-dependent effect
- Activity (HCT-116 [4]): 2.82%
- Activity (HCT-116 [5]): 64.26%
- pIC50 (NCI-H1299): < 4.52
- Activity (HCT-116 [6]): 8.18%
- Activity (HCT-116 [7]): 75.18%
- inhibition [8]: Active
- Activity (HCT-116 [9]): 10.13%
- Activity (HCT-116 [10]): 47.17%
- viability at 10 µM (HCT-116 [11]): 76.1%
- Activity (HCT-116 [12]): 2.46%
- Activity (HCT-116 [13]): 11.32%
- Activity (HCT-116 [14]): 18.42%
- Activity (HCT-116 [15]): 18.89%
- Activity (HCT-116 [16]): 32.56%
- pIC50 (BGC-823): < 4.52
- Activity (HCT-116 [17]): 28.5%
- Activity (HCT-116 [18]): 23.94%
- viability at 7.5 µM (HCT-116 [19]): 89.9%
- Activity (HCT-116 [20]): Active
- Activity (HCT-116 [21]): 2.21%
- pIC50 (MCF7): 4.79
- viability at 12.5 µM (HCT-116 [22]): 28.6%
- viability at 10 µM (HCT-116 [23]): 61.5%
